Measured values published in ChEMBL document CHEMBL4004789, “Isochromans and Related Constituents from the Endophytic Fungus Annulohypoxylon truncatum of Zizania caduciflora and Their Anti-Inflammatory Effects” (J Nat Prod, 2017).
Calls of active or inactive are those of the source. No cut-off for these calls is given here.

Legend:
[1] = Anti-inflammatory activity in C57BL/6 mouse BMDC assessed as inhibition of LPS-induced IL12 p40 production pretreated for 1 hr followed by LPS-stimulation after 18 hrs by ELISA; type: functional, cell-based
In short: (§1)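 BMDCs came from wild-type C57BL/6 bone marrow, cultured 6 days with GM-CSF-containing J558L supernatant in RPMI 1640 with 10% FBS; loosely adherent cells were used. Cells were plated at 1 × 10⁵/well and pretreated 1 h with compound at 2, 5, 10, 25 and 50 μM. Stimulation was 10 ng/mL S. minnesota LPS. Murine cytokine in 18 h supernatants was measured by ELISA. Mean + SD, ≥3 independent experiments in triplicate.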

[2] = Anti-inflammatory activity in C57BL/6 mouse BMDC assessed as inhibition of LPS-induced TNFalpha production pretreated for 1 hr followed by LPS-stimulation after 18 hrs by ELISA; type: functional, cell-based; in short: as §1
[3] = Cytotoxicity against C57BL/6 mouse BMDC at 50 uM after 24 hrs by CCK8 assay; type: cell-based
In short: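 GM-CSF-derived C57BL/6 BMDCs were seeded at ~1 × 10⁴ cells/well and cultured overnight. Compound was added across a dose series for 24 h. CCK-8 reagent was then added for 1 h, and absorbance at 450 nm was read as viable cell number. Triplicate wells.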

[4] = Anti-inflammatory activity in C57BL/6 mouse BMDC assessed as inhibition of LPS-induced IL-6 production pretreated for 1 hr followed by LPS-stimulation after 18 hrs by ELISA; type: functional, cell-based; in short: as §1
[5] = tested on: BMDC; assay: Anti-inflammatory activity in C57BL/6 mouse BMDC assessed as inhibition of LPS-induced IL12 p40 production at 50 uM pretreated for 1 hr followed by LPS-stimulation after 18 hrs by ELISA; type: functional, cell-based
In short: (§2)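 Wild-type C57BL/6 mouse bone marrow cells were grown 6 days in RPMI 1640 with 10% FBS, 50 μM β-ME, 2 mM glutamine and 3% J558L supernatant (GM-CSF). Non-adherent DCs were plated at 1 × 10⁵/well and given compound at 50 μM for 1 h. They were then stimulated with 10 ng/mL Salmonella minnesota LPS. Supernatant cytokine was measured by ELISA at 18 h. Mean + SD, ≥3 independent experiments in triplicate.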

[6] = tested on: BMDC; assay: Anti-inflammatory activity in C57BL/6 mouse BMDC assessed as inhibition of LPS-induced IL-6 production at 50 uM pretreated for 1 hr followed by LPS-stimulation after 18 hrs by ELISA; type: functional, cell-based; in short: as §2
[7] = tested on: BMDC; assay: Anti-inflammatory activity in C57BL/6 mouse BMDC assessed as inhibition of LPS-induced TNFalpha production at 50 uM pretreated for 1 hr followed by LPS-stimulation after 18 hrs by ELISA; type: functional, cell-based; in short: as §2

Structure (SMILES) | IC50 [1] [µM] | IC50 [2] [µM] | IC50 [4] [µM] | Activity [3] | inhibition [5] | inhibition [6] | inhibition [7]
COc1cc2c(c(O)c1O)CO[C@H](C)[C@H]2O | > 100 | > 100 | > 100 | Non-Toxic |  |  | 
Cc1ccc2c(c1O)C(=O)O[C@H](C)C2 | > 100 | > 100 | > 100 | Non-Toxic |  |  | 
C[C@@H]1CC2=C(CO1)C(=O)[C@](C)(O)[C@@H](O)C2 | 19.4 | 37.6 | 5.3 | Non-Toxic | Active | Active | Active
C[S+]([O-])c1ccc(-c2nc(-c3ccc(F)cc3)c(-c3ccncc3)[nH]2)cc1 (stereo not drawn) [SB-203580] | 5 | 7.2 | 3.5 |  |  |  | 
COc1cc2c(c(O)c1OC)CO[C@H](C)[C@H]2O | > 100 | > 100 | > 100 | Non-Toxic |  |  | 

The next lines start with results.

IC50 [1] [µM] | IC50 [2] [µM] | IC50 [4] [µM] | Structure (SMILES) | Activity [3] | inhibition [5] | inhibition [6] | inhibition [7]
> 100 | > 100 | > 100 | COc1c2c(cc(O)c1O[C@H]1O[C@H](CO)[C@@H](O)[C@H]1O)C[C@@H](C)OC2 | Non-Toxic |  |  | 
> 100 | > 100 | > 100 | COc1c(O)cc2c(c1O)CO[C@H](C)C2 | Non-Toxic |  |  | 
> 100 | > 100 | > 100 | COc1cc2c(c(O)c1OC)CO[C@H](C)C2 | Non-Toxic |  |  | 
> 100 | > 100 | > 100 | C[C@@H]1Cc2cc(O)cc(O)c2CO1 | Non-Toxic |  |  | 
